The full list was thinned out, with hits kept by preference.
IDH1 R132H inh: IDH1 R132H (human) inhibition; O75874; IDH1 R132H reductase, diaphorase/resazurin fluorescence, 60 min; inhibition, % at 10 µM; 0.18% of 70,000 active; AID 624101; in the data active = inhibition above about 34%; inconclusive = no clear call, values can overlap the other calls; inactive = below about 11%;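 note: 0% = DMSO and 100% = no enzyme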
Target sequence (O75874 whole entry R132H): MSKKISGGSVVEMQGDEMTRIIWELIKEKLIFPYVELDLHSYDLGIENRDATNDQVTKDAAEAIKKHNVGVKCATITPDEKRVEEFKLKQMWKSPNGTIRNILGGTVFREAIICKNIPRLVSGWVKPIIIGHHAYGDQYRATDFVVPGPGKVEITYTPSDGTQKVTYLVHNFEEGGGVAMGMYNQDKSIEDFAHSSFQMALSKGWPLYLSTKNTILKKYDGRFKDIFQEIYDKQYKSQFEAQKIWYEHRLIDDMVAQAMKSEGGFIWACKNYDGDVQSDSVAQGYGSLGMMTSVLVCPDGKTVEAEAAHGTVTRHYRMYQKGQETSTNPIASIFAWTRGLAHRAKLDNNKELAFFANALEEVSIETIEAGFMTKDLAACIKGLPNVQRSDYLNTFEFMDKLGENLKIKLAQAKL
KDM4C inh: blocks human GASC-1 (KDM4C) demethylase activity | 0.15% of 96,000 active | AID 720574 | GST-KDM4C 2-372, H3K9me3 peptide, LANCE TR-FRET | inhibition, % at 12.5 µM | Q9H3R0;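 active = mean replicate inhibition above about 25%, with at least 55% of replicates also reaching it, limit read from the data, passing the limit was not always enough; inconclusive = only one of those two conditions met; inactive = neither condition met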
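System: N-terminal GST-fused human GASC-1 (KDM4C) fragment, residues 2-372 / Amount: 10 nM GST-KDM4C in enzyme reaction / Also added: H3K9me3 peptide with Fe(II)/2OG / Times: 30 min demethylation and 1 h detection at room temperature / Signal: LANCE TR-FRET / Read-out basis: Fall in 671/618 emission ratio as inhibition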
T cruzi growth-1: blocks T. cruzi growth in NIH3T3 culture; 5.9% of 77,000 active; inhibition, % at 8.34 µM; T. cruzi beta-gal in NIH3T3, GalScreen luminescence, 90 h; AID 624255;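 active = mean inhibition above about 93%, with at least 55% of replicates each passing it, limit read from the data, passing the limit was not always enough; inconclusive = only one of those two conditions holds; inactive = neither condition holds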
T cruzi growth-2: inhibitors of T. cruzi proliferation | shares compounds with T cruzi growth-1 | T. cruzi beta-gal in NIH3T3, GalScreen luminescence, 90 h | inhibition, % at 8.35 µM | 72% of 5,600 active;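 active = mean replicate inhibition above about 95% and at least 55% of replicates individually reaching it, limit read from the data; inconclusive = only one of the two criteria is met; inactive = neither criterion is met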
T cruzi growth-3: Trypanosoma cruzi proliferation inhibition; T. cruzi beta-gal in NIH3T3, GalScreen luminescence, 90 h; inhibition, % at 2.09 µM; AID 651740; shares compounds with T cruzi growth-1; 21% of 5,600 active;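 active = mean inhibition above about 95%, with at least 55% of replicates also reaching it, limit read from the data; inconclusive = meets just one of the two conditions; inactive = meets neither condition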;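 note: plate controls were neutral control median for no effect and positive control median for full effect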
NIH3T3 tox: NIH/3T3 (mouse) viability loss | shares compounds with T cruzi growth-1 | NIH/3T3 viability, CellTiter-Glo ATP luminescence, 90 h | cytotoxicity (signal decrease), % at 8.35 µM | 14% of 5,600 active;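 active = mean signal decrease across replicates above about 35% based on untreated-well scatter, with enough replicates individually passing, limit read from the data; inconclusive = no rule stated though some were filed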;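 note: 0% = median of neutral control wells and 100% = median of positive control wells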
NIH3T3 tox 2: cytotoxicity in mouse NIH/3T3 fibroblasts | 56% of 5,600 active | shares compounds with T cruzi growth-1 | NIH/3T3 viability, CellTiter-Glo ATP luminescence, 90 h | AID 651744 | inhibition, % at 24.9 µM;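 active = mean loss of cell viability signal at or above a set limit, and enough replicates individually reaching it; inconclusive = meets only the mean limit or only the replicate share; inactive = meets neither condition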;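 note: 0% = median of neutral control wells and 100% = median of positive control wells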
Active calls of the source: *; ? = inconclusive; / = no result shown.

SMILES	IDH1 R132H inh	KDM4C inh	T cruzi growth-1	T cruzi growth-2	T cruzi growth-3	NIH3T3 tox	NIH3T3 tox 2
Cc1cccc(C)c1OCC(=O)Nc1ccccc1C(=O)NC1CCCCC1	0.2	/	/	/	/	/	/
CN(C)CC(=O)N1[C@H](CO)[C@@H](c2ccc(C#CC3CCCCC3)cc2)[C@@H]1C#N	/	-0.7	99.0*	102.3*	65.9	-11.6	106.5*
COC(=O)c1ccccc1NC(=O)CN(c1ccc(F)cc1)S(C)(=O)=O	-0.8	/	/	/	/	/	/
C[C@@H]1CN([C@H](C)CO)S(=O)(=O)c2ccc(C#CC3CC3)cc2O[C@H]1CN(C)Cc1ccccc1	-0.2	2.0	126.8*	95.2*	50.6	?	104.6*
C/C(=C\Cc1c(O[C@@H]2O[C@H](CO)[C@@H](O)[C@H](O)[C@H]2O)ccc2ccc(=O)oc12)CO	0.3	/	/	/	/	/	/
COc1ccc(NC(=O)CNS(=O)(=O)c2ccccc2)cc1OC	-0.1	/	/	/	/	/	/
C[C@@H]1CN([C@@H](C)CO)C(=O)Cc2cc(NC(=O)Nc3cccc4ccccc34)ccc2O[C@@H]1CN(C)Cc1ccc(-c2ccccc2)cc1	/	-3.4	103.5*	108.3*	75.3	23.0	?
Cc1cccc(-c2ccc([C@H]3[C@@H](CO)N4CCCCN(C(=O)c5ccc6c(c5)OCO6)C[C@@H]34)cc2)c1	/	-1.4	?	110.8*	99.1*	?	90.2*
C[C@H](CO)N1C[C@H](C)[C@H](CN(C)C(=O)C2CCCCC2)Oc2cc(C#CCN(C)C)ccc2S1(=O)=O	/	0.6	/	/	/	/	/
C[C@H]1CCCCO[C@@H](CN(C)S(=O)(=O)c2ccc(F)cc2)[C@@H](C)CN([C@@H](C)CO)C(=O)c2cc(NC(=O)NC3CCCCC3)ccc2O1	-10.1	-0.6	68.7	/	/	/	/
C[C@@H]1CN([C@H](C)CO)C(=O)c2c(c3ccccc3n2C)-c2ccccc2CO[C@@H]1CN(C)C	-0.5	-0.2	?	-16.0	-9.9	-17.9	1.4
COCC#Cc1cnc2c(c1)C(=O)N([C@@H](C)CO)C[C@@H](C)[C@@H](CN(C)C(=O)Nc1ccccc1F)O2	/	-3.2	22.2	/	/	/	/
C=CCN(CC=C)S(=O)(=O)c1ccc(C(=O)Nc2ccccc2-c2nc3ccccc3[nH]2)cc1	0.6	/	/	/	/	/	/
C[C@H]1CN([C@@H](C)CO)S(=O)(=O)c2ccc(C3=CCCCC3)cc2O[C@H]1CN(C)Cc1cccnc1	/	0.1	/	/	/	/	/
CN1c2ccc(-c3ccccc3)cc2[C@H]2[C@H](CCN2C(=O)Cc2ccccc2)[C@H]1CO	/	-0.4	93.4	/	/	/	/
CCc1csc(N2[C@H](C#N)[C@H](c3ccc(C4=CCCC4)cc3)[C@H]2CO)n1	/	-1.9	102.5*	103.3*	28.8	-5.0	20.1
CC(C)C#Cc1ccc2c(c1)O[C@@H](CN(C)C(=O)C1CCC1)[C@H](C)CN([C@@H](C)CO)S2(=O)=O	7.4	2.0	79.9	/	/	/	/
CNC[C@H]1OCCCC[C@H](C)Oc2ccc(NS(C)(=O)=O)cc2C(=O)N([C@@H](C)CO)C[C@@H]1C	4.5	-2.1	100.8*	-26.2	-4.7	-14.7	-25.4
C[C@@H]1CCCCO[C@@H](CN(C)C(=O)Nc2ccccc2)[C@H](C)CN([C@H](C)CO)C(=O)c2cc(NC(=O)NC3CCCCC3)ccc2O1	-3.4	-0.7	104.6*	101.1*	46.5	14.5	10.7
C/C=C(\C)C(=O)OC(C)(C)C1Cc2cc3ccc(=O)oc3cc2O1 (stereo unspecified)	-0.2	/	/	/	/	/	/
Cc1sc2nc(SCC(=O)Nc3ccc4c(c3)OCCO4)n(-c3ccccc3)c(=O)c2c1C	0.2	/	/	/	/	/	/
COC(=O)CN1C(=O)CN(c2nc(C)cc(C)n2)C1=O	-0.1	/	/	/	/	/	/
O=C(C[C@H]1C[C@@H]2c3cc(NC(=O)c4ccc5c(c4)OCO5)ccc3O[C@@H]2[C@H](CO)O1)NCc1ccc(Oc2ccccc2)cc1	-0.9	-1.7	176.7*	98.7*	38.2	-15.0	44.8*
COc1ccc(C)cc1S(=O)(=O)N1CCC(C(=O)Nc2cc([N+](=O)[O-])ccc2C)CC1	0.0	/	/	/	/	/	/

Source: PubChem BioAssay (Broad Institute)
